Screens from PubChem.
rRNA inh HTS: reduced GFP signal of wild-type E. coli, primary screen, bacterial rRNA inhibitor project, GFP/RFP fluorescence, OD600, single point; E. coli WT GFP vs humanized-ribosome RFP mutants, 24 h; stronger effect = lower value; DMSO median 0, no signal -100; GFP signal change (wild-type ribosome), % (no concentration beside the values); actives 1.6% (n = 350,000);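 active = significant combined selectivity score with lowered wild-type GFP, culture density cut under 30%, mutant RFP and density less affected; inactive = any of these conditions unmet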
PglD DTNB: C. jejuni PglD acetyltransferase inhibitors, primary screen, biochemical, DTNB colorimetric, single point | actives 0.098% (n = 360,000) | purified PglD enzyme, DTNB colorimetric CoA detection | inhibition, % at 12.5 µM | AID 602405, 2012; in the data active = inhibition above about 16%, passing the limit was not always enough; inconclusive = no clear call, values can overlap the other calls
PGC1a acetyl inh: inhibitors of PGC1a acetylation signal, primary screen, cell-based, U2OS, AlphaScreen, inhibitor mode | inhibition, % at 15.6 µM | actives 0.17% (n = 350,000) | AlphaScreen anti-acetyl-lysine; with virally co-expressed GCN5 acetyltransferase;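 active = every replicate shows inhibition of at least 40%; inconclusive = mean inhibition at least 40% but some replicate below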
Env fusion inh: inhibitors of HIV-1 Env-driven cell-cell fusion, primary screen, HeLa-JRFL effector, CEM21 target cells, luciferase. inhibition, % at 12.3 µM. actives 1.1% (n = 360,000). AID 651610, 2012;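 active = mean replicate inhibition score of at least 50 and every replicate individually at or above 50; inconclusive = only one of the two criteria met; inactive = mean below 50 and not all replicates reaching 50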
DENV2 CPE rescue: inhibitors of DENV2 cytopathic effect, primary screen, cell-based, plate reader, single concentration; actives 1.7% (n = 350,000); CPE inhibition, % at 9.99 µM; AID 651640, 2012; DENV2-infected cells, cytopathic effect rescue; in the data active = CPE inhibition above about 20%, passing the limit was not always enough; inconclusive = no clear call, values can overlap the other calls; tested in BHK-21 cells
FN deposition inh: inhibitors of fibronectin matrix deposition, primary screen, AH1F cells, Alexa488-fibronectin fluorescence, plate reader; AID 743247, 2014; AH1F fibroblasts, overnight; actives 0.086% (n = 350,000); inhibition, % at 12.6 µM;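 active = mean inhibition across replicates of 30% or more, regardless of how many single replicates reach that level; inconclusive = mean under 30% yet at least half of replicates reach 30%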
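Material: AH1F fibroblast monolayer depositing Alexa488-labelled fibronectin into matrix | Input: 10000 AH1F cells/well | Medium: DMEM plus 2% serum, read in PBS | Reagent: Alexa488-fibronectin, 24 nM final in well | Compound dosing: One dose per compound, pinned | Schedule: 1 h adhesion, overnight exposure | Measured by: Fluorescence at 485 nm excitation, 525 nm emission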
AID977621: growth inhibition of wild-type GFP E. coli, dose response, H69 mutant RFP, cherry-pick | shares compounds with rRNA inh HTS | E. coli wild-type GFP strain growth, fluorescence, 24 h | activity change, negative = inhibition at 50 µM | 1,900 tested, under 10 active;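 active = Wild-type ribosome reporter drop at least double the humanized mutant ribosome reporter drop, growth loss under a set limit; inconclusive = no clear call, values can overlap the other calls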;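 also: wild-type GFP and H69 mutant RFP strains grown together 50/50 in each well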
AID977628: E. coli growth inhibition, wild-type GFP versus h24 humanized RFP strain, dose response, h24 mutant RFP vs wild-type GFP, cherry-pick. shares compounds with rRNA inh HTS. E. coli WT GFP strain growth, fluorescence, 24 h. activity change, negative = inhibition at 50 µM. 1,900 tested, under 10 active. AID 977628, 2014;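 active = compound lowering the normal-ribosome reporter at least twice as much as the humanized-ribosome reporter, growth loss under a set limit; inconclusive = no clear call, values can overlap the other calls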;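 also: wild-type GFP and h24 humanized RFP strains co-cultured 1 to 1 per well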
Large screens that a line does not name were inactive (follow-up assays come after a bar, where shown). A selection: hits, their analogues and other compounds. The true share with any hit is near 3.5%.

NC(=O)c1cccnc1Oc1ccc(Cl)cc1Cl	rRNA inh HTS -31 (no result: PglD DTNB) | AID977621 inactive | AID977628 inactive
Cc1ccc(NC(=O)C[n+]2cc(-c3ccccc3)n3c2CCC3)c(C)c1	rRNA inh HTS -21 (no result: PglD DTNB) | AID977621 inconclusive | AID977628 inconclusive
COCCNC(=O)C[C@@H]1C[C@@H]2c3cc(NC(=O)Nc4ccccc4)ccc3O[C@@H]2[C@H](CO)O1	none (no result: Env fusion inh)
O=C(N/N=C/c1cn(-c2ccccc2)nc1-c1cccnc1)c1cccnc1	none (no result: PglD DTNB, PGC1a acetyl inh, DENV2 CPE rescue)
CC(C)(C)N(Cc1ccccc1)C(=O)c1cccs1	none
Clc1ccccc1C1CC(c2ccccc2)=Nc2ccccc2N1 (centres undefined)	rRNA inh HTS -20, DENV2 CPE rescue inconclusive (no result: PglD DTNB) | AID977628 inconclusive
COc1ccc(CN(C)C[C@@H]2Oc3c(NC(=O)C4CCOCC4)cccc3C(=O)N([C@H](C)CO)C[C@H]2C)cc1	none (no result: Env fusion inh, FN deposition inh)
Cc1ccc(C)c(N2CCN(C(=O)CCS(=O)(=O)c3ccc4c(c3)oc(=O)n4C)CC2)c1	rRNA inh HTS -19 | AID977621 inactive | AID977628 inactive
O=c1c2ccccc2cnn1Cc1n[nH]c(=S)n1C1CC2CCC1C2 (centres undefined)	rRNA inh HTS -20 (no result: PglD DTNB, PGC1a acetyl inh) | AID977621 inactive
O=C(C[C@H]1CC[C@H]2[C@@H](COC[C@H](O)CN2C(=O)c2cccnc2)O1)NCc1ccccc1	DENV2 CPE rescue inconclusive (no result: Env fusion inh)
COc1ccc(NC(=O)N(C)C[C@@H]2Oc3ccc(NC(=O)C4CC4)cc3CC(=O)N([C@H](C)CO)C[C@@H]2C)cc1	none (no result: FN deposition inh)
COc1cccc(C(=O)N2C[C@@H]3[C@H](c4ccccc42)[C@H](CO)N3Cc2ccccc2Cl)c1	rRNA inh HTS -33 (no result: Env fusion inh, FN deposition inh) | AID977628 inconclusive
O=C(N[C@H]1CC1c1ccccc1)c1ccc([N+](=O)[O-])cc1 (some centres undefined)	rRNA inh HTS -28 (no result: PglD DTNB, PGC1a acetyl inh) | AID977621 inconclusive | AID977628 inactive
C[C@@H]1CN([C@@H](C)CO)C(=O)CCCn2cc(nn2)CO[C@H]1CN(C)S(=O)(=O)c1ccc(Oc2ccccc2)cc1	none
CC(=O)Nc1ccc(Nc2nc(C)c([N+](=O)[O-])c(N(C)c3ccccc3)n2)cc1	rRNA inh HTS -44 (no result: PglD DTNB, PGC1a acetyl inh) | AID977621 inconclusive | AID977628 inconclusive
COc1ccccc1C1CCN(C(=O)c2cccs2)CC1	rRNA inh HTS -25 | AID977621 inactive | AID977628 inactive
O=C(C1CCOCC1)N1CC(=O)N2[C@H](CO)[C@H](c3ccc(C#CC4CC4)cc3)[C@@H]2C1	none (no result: PglD DTNB, Env fusion inh)
O=C(Cc1cccc(NC(=O)C2CCN(C(=O)C3CCCCC3)CC2)c1)Nc1cccc(C(=O)N2CCCC2)c1	rRNA inh HTS -22, DENV2 CPE rescue inconclusive (no result: PGC1a acetyl inh) | AID977621 inactive
COc1cc(/C=C(\NC(C)=O)C(=O)Nc2ccc(NC(C)=O)cc2)ccc1OC(C)=O	none (no result: rRNA inh HTS, PglD DTNB, PGC1a acetyl inh, DENV2 CPE rescue)
CN(C)CC(=O)N[C@H]1CC[C@@H](CC(=O)NCc2ccc(Cl)cc2)O[C@H]1CO	DENV2 CPE rescue inconclusive (no result: FN deposition inh)
O=C(c1cnc(Cc2c[nH]c3ccccc23)c(I)c1)N1CCCCC1	rRNA inh HTS -24 (no result: PGC1a acetyl inh) | AID977621 inactive
CCOc1ccccc1C(=O)NCC(=O)OCCOc1cccc(Cl)c1	rRNA inh HTS -33 (no result: PGC1a acetyl inh) | AID977621 inactive | AID977628 inactive
NS(=O)(=O)c1cc(C(=O)OCC(=O)Nc2ccccc2[N+](=O)[O-])ccc1Cl	rRNA inh HTS -20 (no result: PglD DTNB) | AID977628 inactive
O=C(COC(=O)C1CC1)Nc1nc(-c2ccc(F)c(F)c2)cs1	rRNA inh HTS -24 | AID977621 inactive
O=C(c1cccnc1)N1CC2(C1)[C@H](c1ccccc1)[C@@H](CO)N2Cc1ccc(Cl)cc1	none (no result: PglD DTNB, Env fusion inh)
CC=Cc1ccc2n(c1=O)C[C@@H]1[C@@H](CO)[C@H](C(=O)NCC3CC3)[C@H]2N1CCC (mixture of isomers)	none (no result: Env fusion inh, FN deposition inh)
COCC(=O)N1C[C@@H](C)[C@H](OC)CN(C)C(=O)c2cc(NC(=O)NC(C)C)ccc2OC[C@@H]1C	none
Cc1c(C)c2cc(Cl)c(OCC(=O)Nc3ccccn3)cc2oc1=O	none
O=C(NCc1ccco1)c1ccc2ccccc2n1	rRNA inh HTS -14 (no result: PglD DTNB) | AID977621 inactive | AID977628 inconclusive
Cc1ccc(SCCSc2nc(N)cc(=O)[nH]2)cc1	none
CCCN(C)C[C@H]1OCCCC[C@H](C)Oc2ccc(NC(=O)Nc3ccc(C(F)(F)F)cc3)cc2C(=O)N([C@@H](C)CO)C[C@H]1C	none (no result: FN deposition inh)
COc1ccc(S(=O)(=O)N(C)C)cc1NC(=O)c1ccc2c(c1)NC(=O)C(C)S2 (centres undefined)	rRNA inh HTS -21 (no result: Env fusion inh) | AID977621 inactive
CCC(=O)Nc1ccc2c(c1)C(=O)N(C)C[C@@H](OC)[C@@H](C)CN(C(=O)c1cnccn1)[C@H](C)CO2	none (no result: Env fusion inh)
CC(C)Oc1nc(-c2ccccc2Cl)nc2ccccc12	rRNA inh HTS -18 (no result: PglD DTNB, PGC1a acetyl inh) | AID977628 inactive
O=C(Nc1ccccc1Cl)N1C[C@H]2[C@@H](c3ccccc31)[C@@H](CO)N2Cc1ccccc1	rRNA inh HTS -38 (no result: Env fusion inh, FN deposition inh) | AID977628 inconclusive
Cc1ccc(S(=O)(=O)N2CCCN(S(=O)(=O)c3ccccc3Br)CC2)cc1	rRNA inh HTS -17 | AID977621 inactive | AID977628 inconclusive
Cc1c(NC(=O)CN2C(=O)c3ccc([N+](=O)[O-])cc3C2=O)c(=O)n(-c2ccccc2)n1C	none (no result: PglD DTNB, FN deposition inh)
COc1ccc(S(=O)(=O)Nc2ccc3c(c2)C(=O)N([C@H](C)CO)C[C@@H](C)[C@H](CN(C)Cc2ccc4c(c2)OCO4)OCCCC[C@@H](C)O3)cc1	none
CN(C)CCCN(C(=O)CCOc1ccccc1)c1nc2c(F)cccc2s1	rRNA inh HTS -14 (no result: PglD DTNB) | AID977621 inactive | AID977628 inconclusive
CO[C@H]1CN(C)C(=O)c2cc(NC(=O)NC(C)C)ccc2OC[C@H](C)N(Cc2ccccn2)C[C@H]1C	none (no result: Env fusion inh)
C[C@@H]1CN([C@@H](C)CO)C(=O)c2cc(C3=CCCC3)cnc2O[C@@H]1CN(C)C(=O)c1ccc(F)cc1	none (no result: FN deposition inh)
CN(Cc1ccc(F)cc1)Cc1nc(CCc2ccccc2)no1	rRNA inh HTS -19 (no result: PglD DTNB) | AID977628 inconclusive
O=C(CNc1ccccc1)N/N=C/c1cn(-c2ccccc2)nc1-c1ccccc1	none (no result: Env fusion inh)
C[C@H]1CCCCO[C@@H](CN(C)C(=O)C2CCCCC2)[C@@H](C)CN([C@@H](C)CO)C(=O)c2cc(NS(=O)(=O)c3cn(C)cn3)ccc2O1	none (no result: FN deposition inh)
O=C(Nc1cc(F)ccc1F)N1CCCCN2[C@@H](CO)[C@H](c3ccc(-c4ccncc4)cc3)[C@@H]2C1	rRNA inh HTS -19 (no result: Env fusion inh, FN deposition inh) | AID977621 inactive
O=C(c1ccccc1)N(c1ccccc1)c1nccc2ccccc12	rRNA inh HTS -28 | AID977621 inactive
C[C@@H]1CN(C)C(=O)Cc2ccccc2O[C@@H]1CN(C)C	none (no result: PglD DTNB, PGC1a acetyl inh, Env fusion inh, DENV2 CPE rescue)
